ED50 and MIC data for 4 compounds are collected here from ChEMBL document CHEMBL1135354, “Synthesis and activity of a novel class of tribasic macrocyclic antibiotics: the triamilides” (2002).

What is called ED50 is the midpoint of the dose-response relation. As usually defined, the MIC is the lowest concentration found to suppress growth.

In brackets after ≈: the same amount, converted by molar mass. A value given as a limit tells only on which side of the number the result lay.

Common to all, as to assay type: functional
The test system of test [1] is Pasteurella multocida. Briefly: Effective dose required to inhibit Pasteurella multocida infection model in mouse by subcutaneous administration. The settings on record: Pasteurella multocida, sc; read-out: ED50. The method, boiled down: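 Mice infected intranasally with P. multocida (respiratory disease model); drug given subcutaneously 0.5 h post-infection at 5–80 mg/kg. ED50 derived from number of surviving mice 4 days after infection.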

Test [2] deals with Pasteurella multocida. The test is described as follows: Minimum inhibitory concentration required to inhibit growth of Pasteurella multocida in vitro by microdilution method. The conditions noted are these: Pasteurella multocida; read-out: MIC. The method, boiled down: (§1)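 Broth microdilution per NCCLS; E. coli 51A0150 (poultry lung) and P. multocida 59A0067 (turkey). Overnight BHI plate colonies suspended in saline to OD625 0.09 (0.5 McFarland), diluted 1:100 in BHI broth; final ~5×10^5 cfu/mL against 2-fold serial dilutions in BHI broth.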

For test [3], the system named is Escherichia coli. The test is described as follows: In vitro minimum inhibitory concentration required to inhibit growth of Escherichia coli. The settings on record: Escherichia coli. The method, boiled down:
as §1

For the compound `CC[C@H]1OC(=O)[C@H](C)[C@@H](O[C@H]2C[C@@](C)(OC)[C@@](O)(CNCC3CC3)[C@H](C)O2)[C@H](C)[C@@H](O[C@@H]2O[C@H](C)C[C@H](N(C)C)[C@H]2O)[C@](C)(O)C[C@@H](C)CN[C@H](C)[C@@H](O)[C@]1(C)O`, in test [1], the ED50 came out at 5.7 mg/kg. In addition, the MIC was 0.1 µg/mL (≈ 0.122 µM) in test [2] and 0.39 µg/mL (≈ 0.477 µM) in test [3].

As to `CC[C@H]1OC(=O)[C@H](C)[C@@H](O[C@H]2C[C@@](C)(OC)[C@](O)(CN3CCCC3)[C@H](C)O2)[C@H](C)[C@@H](O[C@@H]2O[C@H](C)C[C@H](N(C)C)[C@H]2O)[C@](C)(O)C[C@@H](C)CN[C@H](C)[C@@H](O)[C@]1(C)O`, the 50% effective dose (ED50) in test [1] was less than 10 mg/kg. The MIC in test [2] turned out to be 0.05 µg/mL (≈ 0.0611 µM); in test [3] it was 0.2 µg/mL (≈ 0.244 µM).

For `CC[C@H]1OC(=O)[C@H](C)[C@@H](O[C@H]2C[C@@](C)(OC)[C@@](O)(CNCCOC)[C@H](C)O2)[C@H](C)[C@@H](O[C@@H]2O[C@H](C)C[C@H](N(C)C)[C@H]2O)[C@](C)(O)C[C@@H](C)CN[C@H](C)[C@@H](O)[C@]1(C)O`, in test [1], the ED50 was determined as 9.5 mg/kg. The MIC in test [2] is less than 0.1 µg/mL; in test [3] it was 0.78 µg/mL (≈ 0.949 µM).

In the case of `CC[C@H]1OC(=O)[C@H](C)[C@@H](O[C@H]2C[C@@](C)(OC)[C@@](O)(CNC(C)(C)C)[C@H](C)O2)[C@H](C)[C@@H](O[C@@H]2O[C@H](C)C[C@H](N(C)C)[C@H]2O)[C@](C)(O)C[C@@H](C)CN[C@H](C)[C@@H](O)[C@]1(C)O`, the ED50 in test [1] stood at 14 mg/kg. In addition, the MIC in test [2] worked out at 0.1 µg/mL (≈ 0.122 µM); in test [3], 0.39 µg/mL (≈ 0.476 µM).
